In ChEMBL document CHEMBL2417518, “Vinyl sulfone-based peptidomimetics as anti-trypanosomal agents: design, synthesis, biological and computational evaluation” (J Med Chem, 2013):
Calls of active or inactive are those of the source. The calls are words filed in the database; no cut-off is given here.

How the values were obtained:
[1] = Selectivity for bloodstream form of Trypanosoma brucei brucei MITat1.1 over human HL60 cells; set-up: species or system HL-60
Procedure, shortened: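 Both were measured by seeding at 2×10^5 cells/ml with varying inhibitor concentrations, reading absorbance at 540 and 595 nm, and comparing to inhibitor-free controls.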

[2] = system: Trypanosoma brucei brucei; experiment: Antitrypanosomal activity against bloodstream form of Trypanosoma brucei brucei MITat1.1 after 6 to 8 hrs by Alamar Blue assay; type: functional, organism-based; settings: in the assay text read “after 24 hrs” for “after 6 to 8 hrs”
Procedure, shortened: (§1)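 T. b. brucei MITat1.1 cultured in HMI-9 with 10% heat-inactivated FBS, subcultured 1:10 every 24 h to stay in log phase, 37°C, 5% CO2. Seeded at 2×10^5 cells/ml with varying inhibitor concentrations or DMSO alone. Alamar Blue added after 6-8 h, total incubation 24 h. Absorbance read at 540 and 595 nm. EC50 from 4-parameter logistic fit of percent inhibition versus controls.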

[3] = system: Trypanosoma brucei brucei; experiment: Antitrypanosomal activity against bloodstream form of Trypanosoma brucei brucei MITat1.1 after 24 hrs by Alamar Blue assay
HL-60 = experiment: Cytotoxicity against human HL60 cells after 48 hrs by Alamar Blue assay; type: cell-based; settings: hl-60, 48 h
Procedure, shortened: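 HL-60 cells grown in RPMI-1640 with 10% heat-inactivated FBS, penicillin/streptomycin and 2 mM L-glutamine, 37°C, 5% CO2. Seeded at 2×10^5 cells/ml with varying inhibitor concentrations or DMSO alone. Alamar Blue added after 30-32 h, total incubation 48 h. Absorbance read at 540 and 595 nm. EC50 derived from percent signal inhibition versus inhibitor-free controls.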

[4] = system: Trypanosoma brucei brucei; experiment: Antitrypanosomal activity against bloodstream form of Trypanosoma brucei brucei MITat1.1 assessed as bigeye phenotype at 55.6 uM after 24 hrs by epifluorescence microscopy relative to untreated control; type: functional, organism-based
Procedure, shortened: (§2)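 Trypanosomes exposed to the stated concentration at 37°C for 24 h, then fixed 10 min at 37°C in 3% (w/v) paraformaldehyde (final). Washed in PBS with 15 mM sodium azide, then in water, and settled on poly-L-lysine coated coverslips. Kinetoplast/nucleus counts and morphology scored by epifluorescence microscopy against an untreated control.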

[5] = system: Trypanosoma brucei brucei; experiment: Antitrypanosomal activity against bloodstream form of Trypanosoma brucei brucei MITat1.1 assessed as increase in multinucleate cells at 55.6 uM after 24 hrs by epifluorescence microscopy relative to untreated control; type: functional, organism-based; procedure, shortened: as §2
[6] = system: Trypanosoma brucei brucei; experiment: Antitrypanosomal activity against bloodstream form of Trypanosoma brucei brucei; type: functional, organism-based; procedure, shortened: as §1
[7] = system: Trypanosoma brucei brucei; experiment: Antitrypanosomal activity against bloodstream form of Trypanosoma brucei brucei MITat1.1 assessed as increase in multinucleate cells at 0.78 uM after 24 hrs by epifluorescence microscopy relative to untreated control; type: functional, organism-based; procedure, shortened: as §2
[8] = system: Trypanosoma brucei brucei; experiment: Antitrypanosomal activity against bloodstream form of Trypanosoma brucei brucei MITat1.1 assessed as bigeye phenotype at 0.78 uM after 24 hrs by epifluorescence microscopy relative to untreated control; type: functional, organism-based; procedure, shortened: as §2

CC(C)(C)OC(=O)NCCCC[C@@H](/C=C/S(=O)(=O)c1ccc2ccccc2c1)NC(=O)[C@H](Cc1ccccc1)NC(=O)OCc1ccccc1
Selectivity ratio [1]: >53.4 | Activity [2]: Dose-dependent effect | EC50 [2]: 1030 nM

CC(C)(C)OC(=O)NCCCC[C@@H](/C=C/S(=O)(=O)c1ccccc1)NC(=O)[C@H](Cc1ccccc1)NC(=O)OCc1ccccc1
Selectivity ratio [1]: >83 | Activity [2]: Dose-dependent effect | EC50 [3]: 660 nM

CC(C)(C)OC(=O)NCCCC[C@@H](/C=C/S(=O)(=O)c1cccc2ccccc12)NC(=O)[C@H](Cc1ccccc1)NC(=O)OCc1ccccc1
Selectivity ratio [1]: >80.1 | Activity [2]: Dose-dependent effect | EC50 [3]: 680 nM

CC(C)(C)OC(=O)NCCCC[C@@H](CCS(=O)(=O)c1ccccc1)NC(=O)[C@H](Cc1ccccc1)NC(=O)OCc1ccccc1
Selectivity ratio [1]: >2.1 | Activity [2]: Dose-dependent effect | EC50 [3]: 26400 nM

CC(C)C[C@H](NC(=O)OCc1ccccc1)C(=O)N[C@H](/C=C/S(=O)(=O)c1ccccc1)CCCCNC(=O)OC(C)(C)C
Selectivity ratio [1]: >46.6 | Activity [2]: Dose-dependent effect | EC50 [2]: 1180 nM

Cc1ccc(S(=O)(=O)NCCCC[C@@H](/C=C/S(=O)(=O)c2ccccc2)NC(=O)[C@H](Cc2ccccc2)NC(=O)OCc2ccccc2)cc1
Selectivity ratio [1]: >220 | Activity [2]: Dose-dependent effect | EC50 [2]: 250 nM

CC(C)(C)OC(=O)NCCCC[C@@H](/C=C/C(=O)c1ccccc1)NC(=O)[C@H](Cc1ccccc1)NC(=O)OCc1ccccc1
Selectivity ratio [1]: >67.1 | Activity [2]: Dose-dependent effect | EC50 [2]: 820 nM | Activity (HL-60): Toxic

CN1CCN(C(=O)N[C@@H](Cc2ccccc2)C(=O)N[C@H](/C=C/S(=O)(=O)c2ccccc2)CCc2ccccc2)CC1 [K-777]
Selectivity ratio [1]: > 9.9 | Activity [2]: Dose-dependent effect | Activity [4]: Active | Activity [5]: Active | EC50 [3]: 5560 nM | IC50 [6]: 100 nM

Cl.NCCCC[C@@H](/C=C/S(=O)(=O)c1ccccc1)NC(=O)[C@H](Cc1ccccc1)NC(=O)OCc1ccccc1
Selectivity ratio [1]: >2.4 | Activity [2]: Dose-dependent effect | EC50 [2]: 22400 nM

CC(C)(C)OC(=O)NCCCC[C@@H](/C=C/S(=O)(=O)c1ccccc1)NC(=O)[C@@H]1CCCN1C(=O)OCc1ccccc1
Selectivity ratio [1]: >5.7 | Activity [2]: Dose-dependent effect | EC50 [3]: 9960 nM

COc1cc(Br)c(S(=O)(=O)NCCCC[C@@H](/C=C/S(=O)(=O)c2ccccc2)NC(=O)[C@H](Cc2ccccc2)NC(=O)OCc2ccccc2)cc1OC
Selectivity ratio [1]: >177.4 | Activity [2]: Dose-dependent effect | EC50 [2]: 310 nM

O=C(N[C@@H](Cc1ccccc1)C(=O)N[C@H](/C=C/S(=O)(=O)c1ccccc1)CCCCNS(=O)(=O)c1cccc2ccccc12)OCc1ccccc1
Selectivity ratio [1]: >785.7 | Activity [2]: Dose-dependent effect | EC50 [2]: 70 nM | Activity [7]: Active | Activity [8]: Active
